ChEMBL document CHEMBL1123123, “Orally absorbable cephalosporin antibiotics. 2. Structure-activity studies of bicyclic glycine derivatives of 7-aminodeacetoxycephalosporanic acid” (1985)
≈ marks a conversion by molar mass, not a printed value.

Experiments:
Assay type in all cases: functional
[1] = test system: Staphylococcus epidermidis; experiment: The compound was tested for antibacterial activity against Staphylococcus epidermidis EP11.
Haemophilus influenzae [2] = experiment: The compound was tested for antibacterial activity against sensitive Haemophilus influenzae C.L.
Streptococcus pyogenes = experiment: The compound was tested for antibacterial activity against Streptococcus pyogenes C203.
Streptococcus = experiment: The compound was tested for antibacterial activity against Streptococcus group D X66.
Staphylococcus aureus [3] = experiment: Antibacterial activity against methicillin resistant Staphylococcus aureus X400.
Outline: (§1)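 Agar dilution susceptibility test following a previously published method; value recorded as MIC. Racemic compounds were separated by preparative HPLC and only the R epimers were tested.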

Staphylococcus aureus [4] = experiment: Antibacterial activity against methicillin resistant Staphylococcus aureus S13E.; outline: as §1
Staphylococcus aureus [5] = experiment: Antibacterial activity against penicillin G resistant Staphylococcus aureus V41.; outline: as §1
Streptococcus pneumoniae = experiment: The compound was tested for antibacterial activity against Streptococcus pneumoniae Park.
Staphylococcus aureus [6] = experiment: Antibacterial activity against penicillin G sensitive Staphylococcus aureus X1.1
Haemophilus influenzae [7] = experiment: The compound was tested for antibacterial activity against resistant Haemophilus influenzae 76.; outline: as §1
Staphylococcus aureus [8] = experiment: Aantibacterial activity against methicillin resistant Staphylococcus aureus S13E.; outline: as §1
Mus musculus [9] = experiment: Dose administered subcutaneously in mice infected with Streptococcus pyogenes; conditions: sc
Outline: (§2)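 Mice were used in groups of 10 and inoculated with S. aureus, S. pyogenes or S. pneumoniae. Drug was given orally or subcutaneously at 1 and 5 h after inoculation. The ED50 was determined from the dosed groups.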

Mus musculus [10] = experiment: Dose administered orally in mice infected with Streptococcus pneumoniae; conditions: po; outline: as §2
Mus musculus [11] = experiment: Dose administered orally in mice infected with Streptococcus pyogenes.; conditions: po; outline: as §2
Mus musculus [12] = experiment: Dose administered subcutaneously in mice infected with Streptococcus pneumoniae; conditions: sc; outline: as §2
Mus musculus [13] = experiment: Dose administered orally in mice infected with Staphylococcus aureus.; conditions: po; outline: as §2
Mus musculus [14] = experiment: Dose administered subcutaneously in mice infected with Staphylococcus aureus.; conditions: sc; outline: as §2

CC1=C(C(=O)O)N2C(=O)C(NC(=O)C(N)c3cc4sccc4s3)C2SC1 (stereo not drawn)
MIC [1]: 16 µg/mL (≈ 39.1 µM)
MIC (Haemophilus influenzae [2]): 64 µg/mL (≈ 156 µM)
MIC (Streptococcus pyogenes): 0.25 µg/mL (≈ 0.61 µM)
MIC (Streptococcus): > 64 µg/mL
MIC (Staphylococcus aureus [3]): > 64 µg/mL
MIC (Staphylococcus aureus [4]): 64 µg/mL (≈ 156 µM)
MIC (Staphylococcus aureus [5]): 32 µg/mL (≈ 78.1 µM)
MIC (Streptococcus pneumoniae): 1 µg/mL (≈ 2.44 µM)
MIC (Staphylococcus aureus [6]): 0.5 µg/mL (≈ 1.22 µM)
MIC (Haemophilus influenzae [7]): 2 µg/mL (≈ 4.88 µM)

CC1=C(C(=O)O)N2C(=O)C(NC(=O)C(N)c3cccc4c(C)csc34)C2SC1 (stereo not drawn)
MIC [1]: 8 µg/mL (≈ 19.2 µM)
MIC (Haemophilus influenzae [2]): 8 µg/mL (≈ 19.2 µM)
MIC (Streptococcus pyogenes): 1 µg/mL (≈ 2.4 µM)
MIC (Streptococcus): 64 µg/mL (≈ 153 µM)
MIC (Staphylococcus aureus [3]): 64 µg/mL (≈ 153 µM)
MIC (Staphylococcus aureus [5]): 16 µg/mL (≈ 38.3 µM)
MIC (Streptococcus pneumoniae): 2 µg/mL (≈ 4.79 µM)
MIC (Staphylococcus aureus [8]): 64 µg/mL (≈ 153 µM)
MIC (Staphylococcus aureus [6]): 2 µg/mL (≈ 4.79 µM)
MIC (Haemophilus influenzae [7]): 1 µg/mL (≈ 2.4 µM)

CC1=C(C(=O)O)N2C(=O)C(NC(=O)C(N)c3cc4ccsc4s3)C2SC1 (stereo not drawn)
MIC [1]: 4 µg/mL (≈ 9.77 µM)
MIC (Haemophilus influenzae [2]): 8 µg/mL (≈ 19.5 µM)
MIC (Streptococcus pyogenes): 0.25 µg/mL (≈ 0.61 µM)
MIC (Streptococcus): > 64 µg/mL
MIC (Staphylococcus aureus [3]): > 64 µg/mL
MIC (Staphylococcus aureus [4]): 16 µg/mL (≈ 39.1 µM)
MIC (Staphylococcus aureus [5]): 32 µg/mL (≈ 78.1 µM)
MIC (Streptococcus pneumoniae): 0.5 µg/mL (≈ 1.22 µM)
MIC (Staphylococcus aureus [6]): 0.5 µg/mL (≈ 1.22 µM)
MIC (Haemophilus influenzae [7]): 2 µg/mL (≈ 4.88 µM)

CC1=C(C(=O)O)N2C(=O)C(NC(=O)C(N)c3cccc4sccc34)C2SC1 (stereo not drawn)
MIC [1]: 16 µg/mL (≈ 39.7 µM)
MIC (Haemophilus influenzae [2]): 4 µg/mL (≈ 9.91 µM)
MIC (Streptococcus pyogenes): 0.25 µg/mL (≈ 0.62 µM)
MIC (Streptococcus): 64 µg/mL (≈ 159 µM)
MIC (Staphylococcus aureus [3]): 64 µg/mL (≈ 159 µM)
MIC (Staphylococcus aureus [4]): 64 µg/mL (≈ 159 µM)
MIC (Staphylococcus aureus [5]): 16 µg/mL (≈ 39.7 µM)
MIC (Streptococcus pneumoniae): 1 µg/mL (≈ 2.48 µM)
MIC (Staphylococcus aureus [6]): 2 µg/mL (≈ 4.96 µM)
MIC (Haemophilus influenzae [7]): 2 µg/mL (≈ 4.96 µM)

CC1=C(C(=O)O)N2C(=O)C(NC(=O)C(N)c3ccc4sccc4c3)C2SC1 (stereo not drawn)
MIC [1]: 2 µg/mL (≈ 4.96 µM)
MIC (Haemophilus influenzae [2]): 8 µg/mL (≈ 19.8 µM)
MIC (Streptococcus pyogenes): 0.125 µg/mL (≈ 0.31 µM)
MIC (Streptococcus): 64 µg/mL (≈ 159 µM)
MIC (Staphylococcus aureus [3]): 64 µg/mL (≈ 159 µM)
MIC (Staphylococcus aureus [4]): 64 µg/mL (≈ 159 µM)
MIC (Staphylococcus aureus [5]): 4 µg/mL (≈ 9.91 µM)
MIC (Streptococcus pneumoniae): 0.5 µg/mL (≈ 1.24 µM)
MIC (Staphylococcus aureus [6]): 0.5 µg/mL (≈ 1.24 µM)
MIC (Haemophilus influenzae [7]): 4 µg/mL (≈ 9.91 µM)

CC(=O)N1CCc2cc(C(N)C(=O)NC3C(=O)N4C(C(=O)O)=C(C)CSC34)ccc21 (stereo not drawn)
ED50 (Mus musculus [9]): 0.79 mg/kg
MIC [1]: 8 µg/mL (≈ 18.6 µM)
ED50 (Mus musculus [10]): 9.3 mg/kg
MIC (Haemophilus influenzae [2]): 16 µg/mL (≈ 37.2 µM)
ED50 (Mus musculus [11]): 2.6 mg/kg
MIC (Streptococcus pyogenes): 1 µg/mL (≈ 2.32 µM)
MIC (Streptococcus): 64 µg/mL (≈ 149 µM)
MIC (Staphylococcus aureus [3]): 64 µg/mL (≈ 149 µM)
MIC (Staphylococcus aureus [4]): 64 µg/mL (≈ 149 µM)
MIC (Staphylococcus aureus [5]): 64 µg/mL (≈ 149 µM)
ED50 (Mus musculus [12]): 10.6 mg/kg
ED50 (Mus musculus [13]): 0.85 mg/kg
MIC (Streptococcus pneumoniae): 1 µg/mL (≈ 2.32 µM)
MIC (Staphylococcus aureus [6]): 2 µg/mL (≈ 4.65 µM)
ED50 (Mus musculus [14]): 2.11 mg/kg
MIC (Haemophilus influenzae [7]): 8 µg/mL (≈ 18.6 µM)

CC1=C(C(=O)O)N2C(=O)[C@@H](NC(=O)[C@H](N)c3ccccc3)[C@H]2SC1 [CEPHALEXIN ANHYDROUS]
ED50 (Mus musculus [9]): 2.9 mg/kg
MIC [1]: 32 µg/mL (≈ 92.1 µM)
ED50 (Mus musculus [10]): 37 mg/kg
MIC (Haemophilus influenzae [2]): 8 µg/mL (≈ 23 µM)
ED50 (Mus musculus [11]): 1.77 mg/kg
MIC (Streptococcus pyogenes): 0.5 µg/mL (≈ 1.44 µM)
ED50 (Mus musculus [12]): 30.5 mg/kg
ED50 (Mus musculus [13]): 0.9 mg/kg
MIC (Streptococcus pneumoniae): 2 µg/mL (≈ 5.76 µM)
MIC (Staphylococcus aureus [6]): 4 µg/mL (≈ 11.5 µM)
ED50 (Mus musculus [14]): 1.66 mg/kg
MIC (Haemophilus influenzae [7]): 8 µg/mL (≈ 23 µM)
